This note sets out measurements from ChEMBL document CHEMBL5338796, “Discovery of a Selective and Orally Bioavailable FGFR2 Degrader for Treating Gastric Cancer” (J Med Chem, 2023).

Calls of active or inactive are those of the source. The calls are words filed in the database; no cut-off is given here.

The term inhibition denotes how much of the control response was suppressed. As a reminder, the IC50 is the concentration that inhibits the measured activity by half. One may read the Cmax as the maximum level reached in the sampled fluid or tissue.

Series [1] concerns the target Fibroblast growth factor receptor 2 (Homo sapiens) (UniProt P21802). In words: Induction of FGFR2 receptor internalization in human KATO III stomach cancer cell line at 100 nM measured for 6 hrs by immunofluorescence assay. As to conditions: filed as activator. The class given is cell-based. An outline of the steps:
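KATO III cells treated with 100 nM for 3 or 6 h, fixed in 2% formaldehyde 2 min, blocked 5% BSA 1 h, anti-FGFR2 overnight, Alexa Fluor 488 secondary 1 h, DAPI 10 min; imaged by fluorescence microscopy.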

In series [2] the target is Fibroblast growth factor receptor 3 (Homo sapiens) (UniProt P22607). The series is described as follows: Inhibition of partial length human FGFR3 at 1000 nM by KINOMEscan analysis relative to control. An outline of the steps: (§1)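 97-kinase scanEDGE panel screened at 1000 nM; results reported as % Ctrl, lower values meaning stronger inhibition.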
Fibroblast growth factor receptor 3 (Homo sapiens), sequence (P22607 23-806 limits assumed): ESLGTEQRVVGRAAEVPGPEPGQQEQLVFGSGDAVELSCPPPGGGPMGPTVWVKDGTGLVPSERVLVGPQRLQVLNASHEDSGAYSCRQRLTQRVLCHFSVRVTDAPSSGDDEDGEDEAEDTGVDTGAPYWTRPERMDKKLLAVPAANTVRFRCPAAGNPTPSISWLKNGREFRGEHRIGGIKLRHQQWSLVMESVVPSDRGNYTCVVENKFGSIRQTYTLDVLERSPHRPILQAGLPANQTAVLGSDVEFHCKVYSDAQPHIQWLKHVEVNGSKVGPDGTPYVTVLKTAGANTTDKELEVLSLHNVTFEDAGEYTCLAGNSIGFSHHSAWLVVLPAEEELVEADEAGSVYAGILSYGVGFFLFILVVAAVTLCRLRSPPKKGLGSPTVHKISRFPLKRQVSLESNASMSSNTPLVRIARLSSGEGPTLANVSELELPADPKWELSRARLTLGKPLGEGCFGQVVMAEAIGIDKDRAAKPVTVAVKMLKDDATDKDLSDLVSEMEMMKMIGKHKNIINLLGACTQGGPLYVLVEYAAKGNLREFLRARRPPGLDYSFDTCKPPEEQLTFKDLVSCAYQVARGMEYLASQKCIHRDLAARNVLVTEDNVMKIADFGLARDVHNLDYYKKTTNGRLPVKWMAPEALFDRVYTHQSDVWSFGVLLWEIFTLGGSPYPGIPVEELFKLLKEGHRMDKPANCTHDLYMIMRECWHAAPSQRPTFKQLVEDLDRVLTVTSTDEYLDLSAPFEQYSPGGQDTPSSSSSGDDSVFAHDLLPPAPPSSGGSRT
Series [3] deals with Macrophage colony-stimulating factor 1 receptor (Homo sapiens) (UniProt P07333). The series is described as follows: Inhibition of partial length human CSF1R at 1000 nM by KINOMEscan analysis relative to control. In a few lines: as §1
Macrophage colony-stimulating factor 1 receptor (Homo sapiens), sequence (P07333 whole entry, the tested form may be a part): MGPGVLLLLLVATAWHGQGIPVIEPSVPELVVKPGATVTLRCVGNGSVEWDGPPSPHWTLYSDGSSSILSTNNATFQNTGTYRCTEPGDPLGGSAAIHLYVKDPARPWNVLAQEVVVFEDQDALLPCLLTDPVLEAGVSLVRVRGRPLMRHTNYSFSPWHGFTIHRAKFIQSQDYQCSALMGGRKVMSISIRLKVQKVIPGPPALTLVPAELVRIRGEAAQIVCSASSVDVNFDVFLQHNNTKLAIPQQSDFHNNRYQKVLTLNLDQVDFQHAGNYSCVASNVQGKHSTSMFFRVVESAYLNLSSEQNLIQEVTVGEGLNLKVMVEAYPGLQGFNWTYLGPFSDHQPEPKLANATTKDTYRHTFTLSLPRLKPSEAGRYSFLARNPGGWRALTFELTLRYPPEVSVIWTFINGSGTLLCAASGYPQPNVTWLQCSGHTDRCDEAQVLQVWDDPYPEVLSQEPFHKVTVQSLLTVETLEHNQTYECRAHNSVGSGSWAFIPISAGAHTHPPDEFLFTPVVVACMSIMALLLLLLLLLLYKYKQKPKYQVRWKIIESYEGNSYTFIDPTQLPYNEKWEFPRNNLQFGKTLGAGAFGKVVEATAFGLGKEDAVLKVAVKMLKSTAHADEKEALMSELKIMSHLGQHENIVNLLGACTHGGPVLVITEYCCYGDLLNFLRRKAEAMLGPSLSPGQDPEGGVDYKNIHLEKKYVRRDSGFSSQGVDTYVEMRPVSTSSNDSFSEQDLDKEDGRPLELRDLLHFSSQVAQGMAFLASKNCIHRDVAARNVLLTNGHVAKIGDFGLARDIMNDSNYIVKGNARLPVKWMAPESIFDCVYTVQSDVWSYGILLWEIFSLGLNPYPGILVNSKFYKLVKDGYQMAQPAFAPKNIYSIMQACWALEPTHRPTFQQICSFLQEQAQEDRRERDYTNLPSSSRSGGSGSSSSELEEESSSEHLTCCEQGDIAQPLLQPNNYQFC
Series [4] has as its system BaF3. The series is described as follows: Antiproliferative activity against mouse BaF3 cells expressing Tel-FGFR3 assessed as cell growth inhibition measured after 72 hrs by celltiter-glo reagent based assay. The class given is functional. The note with it: BaF3, 72 h. An outline of the steps: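 Ba/F3 cells stably expressing cytoplasmic TEL-FGFR1, -2, -3 or -4 fusions were treated in 96-well format, final DMSO 0.1%, for 72 h. Viability read by CellTiter-Glo luminescence after 10 min at room temperature. Inhibition calculated from blank- and control-corrected RLU; IC50 from 4-parameter concentration–response fit.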
A general note: Cellular ATP, detected with luciferase, serves as a proxy for viable cell number.

Series [5] addresses Protein cereblon/Fibroblast growth factor receptor 2 (Homo sapiens, UniProt P21802+Q96SW2). In words: PROTAC activity at CRBN/FGFR2 in human KATO III stomach cancer cell line assessed as FGFR2 degradation measured for 6 hrs in presence of MG132 by immunoblot analysis. Type of series: cell-based. An outline of the steps:
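KATO III cells were pretreated with 1 μM proteasome inhibitor (MG132 or bortezomib), then exposed to degrader at 100 nM for 6 h. FGFR2 was read by immunoblot against β-actin loading, with ECL detection.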
(Immunoblotting shows a protein as a band on a membrane.)

The nature of series [6]: Toxicity in BALB/c mouse xenografted with human SNU-16 cells assessed as tolerability at 20 mg/kg, po administered for 15 days and measured on day 2. The class given is organism-based. The note with it: in vivo, 48 h, time 2 day. An outline of the steps:
(§2)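 Female BALB/c nude mice, 5 weeks old (20–22 g), carried subcutaneous SNU-16 xenografts in the right flank. Dosing began at mean tumor volume 50–100 mm3, after randomization by body weight, n = 5. Mice received 20 mg/kg/day by gavage in 0.5% CMC-Na, QD for 15 d, with vehicle controls. Body weight was measured every 2 days.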
(In general: A xenograft is tissue or cells of one species grown in another, often human tumour cells in immunodeficient mice.)

Series [7] in a line: Toxicity in BALB/c mouse xenografted with human SNU-16 cells assessed as body weight loss at 20 mg/kg, po administered for 15 days and measured on day 2. The note with it: in vivo, 48 h, time 2 day. The class given is organism-based. In a few lines:
as §2

Series [8] can be described thus: Cmax in mouse at 20 mg/kg, po measured at 0.25 to 24 hrs by LC-MS/MS analysis. As to conditions: in vivo.

Fibroblast growth factor receptor 2 (Homo sapiens), sequence (P21802 22-821 limits assumed): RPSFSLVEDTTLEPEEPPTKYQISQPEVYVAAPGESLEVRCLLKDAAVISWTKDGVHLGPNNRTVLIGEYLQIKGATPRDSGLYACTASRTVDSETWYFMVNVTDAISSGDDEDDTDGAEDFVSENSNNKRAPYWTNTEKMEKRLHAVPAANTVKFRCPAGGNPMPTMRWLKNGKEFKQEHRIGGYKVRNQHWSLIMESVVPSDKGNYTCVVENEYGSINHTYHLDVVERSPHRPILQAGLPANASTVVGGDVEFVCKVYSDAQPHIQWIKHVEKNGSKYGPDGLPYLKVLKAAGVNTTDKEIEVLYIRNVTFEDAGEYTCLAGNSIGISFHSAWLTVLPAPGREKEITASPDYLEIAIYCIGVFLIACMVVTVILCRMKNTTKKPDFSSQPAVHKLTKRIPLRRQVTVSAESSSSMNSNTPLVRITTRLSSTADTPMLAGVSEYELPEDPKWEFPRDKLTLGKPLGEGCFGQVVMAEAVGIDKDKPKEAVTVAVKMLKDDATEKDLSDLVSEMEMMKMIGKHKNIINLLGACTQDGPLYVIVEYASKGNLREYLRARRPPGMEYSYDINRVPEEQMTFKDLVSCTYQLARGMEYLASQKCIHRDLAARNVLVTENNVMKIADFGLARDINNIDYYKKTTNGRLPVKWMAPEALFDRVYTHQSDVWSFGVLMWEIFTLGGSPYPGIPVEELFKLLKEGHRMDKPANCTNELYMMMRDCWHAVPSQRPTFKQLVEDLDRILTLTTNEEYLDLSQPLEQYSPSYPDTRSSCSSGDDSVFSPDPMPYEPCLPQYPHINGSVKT
Protein cereblon/Fibroblast growth factor receptor 2, sequence (P21802 22-821 limits assumed): as above
Protein cereblon/Fibroblast growth factor receptor 2, sequence (Q96SW2 whole entry partner): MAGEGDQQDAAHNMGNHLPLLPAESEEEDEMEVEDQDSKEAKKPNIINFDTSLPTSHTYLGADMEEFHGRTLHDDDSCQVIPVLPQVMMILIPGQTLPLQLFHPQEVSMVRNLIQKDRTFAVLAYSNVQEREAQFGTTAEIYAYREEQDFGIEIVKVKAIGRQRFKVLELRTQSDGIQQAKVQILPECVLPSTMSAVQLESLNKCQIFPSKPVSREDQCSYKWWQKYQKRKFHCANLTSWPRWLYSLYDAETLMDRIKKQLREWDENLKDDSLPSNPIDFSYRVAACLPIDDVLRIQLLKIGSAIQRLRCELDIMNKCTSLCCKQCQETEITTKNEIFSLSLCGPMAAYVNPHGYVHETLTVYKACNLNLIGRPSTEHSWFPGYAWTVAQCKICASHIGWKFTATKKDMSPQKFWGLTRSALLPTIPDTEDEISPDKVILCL

Turning to `COc1cc(OC)c(Cl)c(NC(=O)N(C)c2cc(Nc3ccc(N4CCN(C(=O)C5CCN(c6ccc7c(c6)C(=O)N(C6CCC(=O)NC6=O)C7=O)CC5)CC4)cc3)ncn2)c1Cl` (stereo not drawn), the result in series [1] was Active. For the same compound, the inhibition in series [2] amounted to 71%; in series [3], 76%. Also, the IC50 in series [4] came to 139 nM. Further, the result in series [5] was inactive. The Activity result in series [6] and in series [7] was “Non-Toxic” each time. The compound further gave a Cmax in series [8] of 82.1 ng/mL.
